Source: ChEMBL document CHEMBL5113533 (J Med Chem, 2022)
Activity calls are given as the source filed them.

Legend:
THP-1 [1] = assay: Antiinflammatory activity against LPS-stimulated human THP-1 cells assessed reduction in IL-6 level pretreated at 5 uM for 1 hr followed by LPS stimulation and measured upto 24 hrs by ELISA analysis; assay type: functional, cell-based
Method in brief: (§1)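 THP-1 cells pre-treated with compound for 1 h (5 μM or 1 μM, depending on the compound), then stimulated with 100 ng/mL LPS. Culture supernatant was taken at 24 h, and TNF-α, IL-6 or IL-1β was measured by sandwich ELISA at 450 nm with 540 nm correction; four biological replicates.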

THP-1 [2] = assay: Antiinflammatory activity against LPS-stimulated human THP-1 cells assessed reduction in IL-1beta level pretreated at 5 uM for 1 hr followed by LPS stimulation and measured upto 24 hrs by ELISA analysis; assay type: functional, cell-based; method in brief: as §1
THP-1 [3] = assay: Antiinflammatory activity against LPS-stimulated human THP-1 cells assessed reduction in TNFalpha level pretreated at 5 uM for 1 hr followed by LPS stimulation and measured upto 24 hrs by ELISA analysis; assay type: functional, cell-based; method in brief: as §1
THP-1 [4] = assay: Antiinflammatory activity against LPS-stimulated human THP-1 cells assessed as blockage of inflammatory phenotype by measuring m/z ratio at 5 uM pretreated for 1 hr followed by LPS stimulation and measured upto 24 hrs; assay type: functional, cell-based
Method in brief: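 THP-1 cells at 1 million/mL, pre-treated with compound at 5 μM for 1 h in technical triplicate, then 100 ng/mL LPS for 24 h. Pellets frozen on dry ice, thawed, washed in 100 mM Tris–HCl pH 7.5 at 4 °C. MALDI-TOF MS read-out is the normalized m/z 4964/4632 ratio, with a 40% cutoff used for hit calling; three biological replicates.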

THP-1 [5] = assay: Antiinflammatory activity against Escherichia coli induced human THP-1 cells assessed as reduction in proinflammatory phenotype at 1 uM for 1 hr followed by Escherichia coli stimulation and measured upto 24 hrs by MALDI-TOF MS analysis; assay type: functional, cell-based
Method in brief: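 THP-1 cells pre-treated with compound for 1 h, then infected with live E. coli (MOI 2), spun 500g 5 min, left 15 or 30 min for uptake, then 100 μg/mL gentamicin for 1 h and 20 μg/mL gentamicin thereafter, up to 24 h. Pellets frozen on dry ice, thawed, washed in 100 mM Tris–HCl pH 7.5 at 4 °C, and read by MALDI-TOF MS as the normalized m/z 4964/4632 ratio.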

[6] = target: MAP kinase-activated protein kinase 2 (Homo sapiens) (UniProt P49137); assay: Inhibition of MK2 in Escherichia coli -stimulated human THP-1 cells assessed as reduction in p38alpha MAPK phosphorylation at 1 uM pretreated for 1 hr followed by Escherichia coli stimulation and measured up to 15 mins by western blot analysis; assay type: cell-based; details: time 1.15 hrs
Chain of MAP kinase-activated protein kinase 2 (Homo sapiens) (P49137 whole entry, looked up): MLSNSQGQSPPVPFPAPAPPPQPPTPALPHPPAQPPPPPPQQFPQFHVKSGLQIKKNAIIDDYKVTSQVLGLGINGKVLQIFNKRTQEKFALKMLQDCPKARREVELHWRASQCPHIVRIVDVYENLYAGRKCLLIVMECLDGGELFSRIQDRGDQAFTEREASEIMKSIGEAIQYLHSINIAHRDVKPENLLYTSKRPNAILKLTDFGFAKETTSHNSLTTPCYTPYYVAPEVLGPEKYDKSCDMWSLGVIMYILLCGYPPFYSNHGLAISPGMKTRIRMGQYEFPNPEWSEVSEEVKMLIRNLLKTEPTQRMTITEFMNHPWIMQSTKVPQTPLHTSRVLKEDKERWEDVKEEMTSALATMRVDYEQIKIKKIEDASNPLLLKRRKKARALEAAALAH

CCN1CCN(Cc2ccc(NC(=O)c3ccc(C)c(Oc4ccnc5[nH]ccc45)c3)cc2C(F)(F)F)CC1
active: Activity (THP-1 [1]) | Activity (THP-1 [2]) | Activity (THP-1 [3]) | Activity (THP-1 [4])

CC[C@@H]1C(=O)N(C)c2cnc(Nc3ccc(C(=O)NC4CCN(C)CC4)cc3OC)nc2N1C1CCCC1
active: Activity (THP-1 [1]) | Activity (THP-1 [2]) | Activity (THP-1 [3]) | Activity (THP-1 [4])

Cc1c(F)cc(C(=O)NC2CC2)cc1-c1ccc(C(=O)NCC(C)(C)C)cn1
active: Activity (THP-1 [5]) | inhibition [6]
